# Screening data (PubChem)
# RAD54 branch: RAD54 (human) branch migration inhibition. RAD54 Holliday junction branch migration, FAM/BHQ fluorescence. inhibition, % at 10.4 µM. actives 0.14% (n = 360,000);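 active = mean normalized replicate activity at least 40 and at least half of replicates scoring 40 or more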;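 note: 0% = median of neutral control wells and 100% = median of positive control wells; inhibitors cause a drop in the FAM fluorescence signal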
# Target sequence (Q92698 whole entry, looked up): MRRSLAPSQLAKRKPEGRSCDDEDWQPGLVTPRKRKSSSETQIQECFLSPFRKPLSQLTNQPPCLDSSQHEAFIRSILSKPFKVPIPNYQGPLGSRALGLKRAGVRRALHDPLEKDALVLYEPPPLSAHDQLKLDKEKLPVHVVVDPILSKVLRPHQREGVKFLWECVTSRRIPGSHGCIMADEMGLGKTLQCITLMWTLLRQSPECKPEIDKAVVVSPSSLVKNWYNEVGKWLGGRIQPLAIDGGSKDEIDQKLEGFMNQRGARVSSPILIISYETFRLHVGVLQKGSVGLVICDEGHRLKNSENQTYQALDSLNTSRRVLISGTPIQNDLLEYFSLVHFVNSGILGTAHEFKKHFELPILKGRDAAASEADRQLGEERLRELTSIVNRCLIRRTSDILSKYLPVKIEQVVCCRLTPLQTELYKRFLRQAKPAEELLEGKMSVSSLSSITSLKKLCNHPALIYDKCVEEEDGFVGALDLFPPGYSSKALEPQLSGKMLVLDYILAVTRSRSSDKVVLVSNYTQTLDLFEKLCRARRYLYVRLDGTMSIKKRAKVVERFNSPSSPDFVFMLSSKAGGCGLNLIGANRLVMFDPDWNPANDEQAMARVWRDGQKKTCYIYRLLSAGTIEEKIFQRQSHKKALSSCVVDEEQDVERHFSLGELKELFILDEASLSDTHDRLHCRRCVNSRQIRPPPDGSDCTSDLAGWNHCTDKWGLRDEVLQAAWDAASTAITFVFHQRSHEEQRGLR
# FN deposit inh: fibronectin deposition inhibition | AH1F fibroblasts, Alexa488-fibronectin deposition fluorescence, overnight | inhibition, % at 12.6 µM | actives 0.086% (n = 350,000);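 active = mean inhibition across replicates of 30% or more, regardless of how many single replicates reach that level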;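 note: positive control wells lacked labelled fibronectin entirely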
#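 test system = AH1F fibroblasts assembling fluorescent fibronectin matrix | quantity = 10000 AH1F cells per well | buffer or medium = DMEM plus 2% serum, read in PBS | doses = single dose, pinned | incubation = 1 h cell attachment, overnight exposure to compound and label | detection = fluorescence at 485 nm excitation, 525 nm emission | read-out basis = inhibition from reduced deposited-fibronectin fluorescence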
# RAD52 anneal inh: blocks human RAD52 DNA annealing; recombinant RAD52 DNA annealing, FRET fluorescence; inhibition, % at 18.7 µM; P43351; actives 0.46% (n = 360,000);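 active = every replicate showing at least 50% inhibition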
# PAX8 reporter: lowers PAX8-driven luciferase in RMG-I cells | RMG-I TPO-luciferase reporter, SteadyGlo, 24 h | inhibition, % at 12.6 µM | actives 1.2% (n = 360,000) | AID 652154;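 active = mean replicate inhibition at least 60% with every replicate also reaching 60%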;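 note: luciferase light reporting Pax8 driven TPO promoter activity; plate controls were median of neutral control wells for no effect and mitoxantrone controls for full effect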
# An asterisk follows results filed as active; . = not tested or not shown. Shown are actives, neighbours in structure and some others; about 1.3% of the full set was active somewhere.
SMILES,RAD54 branch,FN deposit inh,RAD52 anneal inh,PAX8 reporter
O=S1(=O)N(CCN2CC=C(c3c[nH]c4cc(F)ccc34)CC2)c2cccc3c2N1CCC3,-1,4,-1,85*
CCCN1[C@@H]2Cn3c(ccc(-c4ccc(F)cc4)c3=O)[C@H]1[C@@H](C(=O)OC)[C@@H]2CO,4,.,53*,4
CN1Cc2cnnn2-c2ccccc2C1C#N (stereo not drawn),-9,.,-7,-7
c1ccc(-c2cc(-c3ccccc3)[n+](-c3ccccc3)c(-c3ccccc3)c2)cc1,15,3,4,96*
C=CCn1c(O)c(/C(CC)=N/NC(=S)Nc2ccccc2)c(=O)[nH]c1=O,2,-1,-12,4
Cc1cccc(NP(=O)(Oc2ccccc2F)Oc2ccccc2F)c1C,0,0,-16,33
C=C1C(=O)OC2CC3(C)OC3CCC(C)=CC(OC(C)=O)C12 (stereo not drawn),.,.,-6,95*
CC1OC(OC2C=C3CCC4C(CCC5(C)C(c6ccc(=O)oc6)CCC45O)C3(C)CC2)C(O)C(OC2OC(CO)C(O)C(O)C2O)C1O (stereo not drawn),.,-7,-5,106*
CN1C2CCC1/C(=C/c1ccccn1)C(=O)/C2=C\c1ccccn1,12,29,-22,107*
O=c1c2ccccc2nc(-c2ccccc2)n1-c1ccc(O)cc1,.,2,-14,7
CC(=O)OC1CC(OC2C(O)CC(OC3C(O)CC(OC4CCC5(C)C(CCC6C5CCC5(C)C(C7=CC(=O)OC7)C(O)CC65O)C4)OC3C)OC2C)OC(C)C1OC1OC(CO)C(O)C(O)C1O (stereo not drawn),.,9,-7,104*
Cc1cccc(S(=O)(=O)N2[C@@H]3Cn4c(ccc(-c5ccccc5)c4=O)[C@H]2[C@@H](C(=O)O)[C@@H]3CO)c1,7,.,-17,-7
C/C=C/c1ccc(C2[C@@H]3CN(Cc4nccs4)C[C@H]2N3)cc1 (stereo partly drawn),.,-7,23,-9
COc1ccc(-n2nnnc2C(C2CC2)N2CCC(n3c(=O)[nH]c4ccccc43)CC2)cc1 (stereo not drawn),-5,24,-12,20
CCOC(=O)c1cccc(-[n+]2c(-c3ccccc3)cc(-c3ccccc3)cc2-c2ccccc2)c1,4,-8,-11,89*
COC(=O)C1=C(c2c(C)noc2C)C[C@@H]2CC[C@H]1N2C(=O)N1CCOCC1,-12,-8,0,4
COC(=O)C1=C(c2ccccc2OCc2ccccc2)C[C@@H]2CC[C@H]1N2C(=O)NCc1ccc(C(F)(F)F)cc1,-11,1,-20,-2
Cc1cccc(C)c1-n1nnnc1C(c1ccnc2ccccc12)N1CCC2(CC1)C(=O)NCN2c1ccccc1 (stereo not drawn),5,-7,-11,-21
O=C(c1cccc(C(F)(F)F)c1)N1C[C@H]2C[C@@H](C1)c1cccc(=O)n1C2,-2,.,-4,.
O=[N+]([O-])c1ccc(C[n+]2c(-c3ccccc3)cc(-c3ccccc3)cc2-c2ccccc2)cc1,8,3,4,79*
COC(=O)[C@@H]1[C@@H](CO)[C@@H]2Cn3c(ccc(-c4ccccc4)c3=O)[C@H]1N2CCc1ccccc1,-6,.,10,.
COC(=O)C1=C(c2ccc(F)cc2OCc2ccccc2)C[C@@H]2CC[C@H]1N2C(=O)NCc1ccc(C(F)(F)F)cc1,0,5,-12,88*
O=[N+]([O-])c1ccc(N2CCNCC2)cc1N1CCCCC1,.,.,-6,83*
Cc1cc(N2CCOCC2)nc2ccc(NC(=O)CCC(=O)N3CCC4(CC3)OCCO4)cc12,5,2,.,-37
COC(=O)C1=C(c2cc3ccccc3s2)C[C@@H]2CC[C@H]1N2C(=O)NCc1ccc(C(F)(F)F)cc1,-20,-6,-1,66*
SMILES,RAD54 branch,FN deposit inh,RAD52 anneal inh,PAX8 reporter
CC(=O)c1cn(CCCOc2ccccc2)c2ccccc12,-15,-3,5,8
Cc1ccccc1-n1c(/C=C/c2ccccn2)nc2ccccc2c1=O,-1,7,-1,47
CN(C)c1ccc(-[n+]2c(-c3ccccc3)cc(-c3ccccc3)cc2-c2ccccc2)cc1,.,4,27,88*
N#CC1c2ccccc2-n2nncc2CN1Cc1cc(Cl)cc(Cl)c1 (stereo not drawn),-16,.,-14,106*
O=C(Cc1ccccn1)N1CCCCN2[C@@H](CO)[C@@H](c3ccc(-c4ccccc4F)cc3)[C@@H]2C1,7,.,-3,99*
CC(C)NC(=O)N1C[C@@H]2N[C@H](C1)C2c1ccc(Br)cc1 (stereo partly drawn),.,-10,.,.
CCCCn1c(O)c(C(=O)/C=C/c2c[nH]c3ccccc23)c(=O)[nH]c1=O,.,13,-131,4
Cc1ccc(-c2cc(-c3ccccc3)cc(-c3ccccc3)[n+]2-c2ccccc2)cc1,11,-1,9,95*
COC(=O)C1=C(c2cc3ccccc3s2)C[C@@H]2CC[C@H]1N2C(=O)NCC1CC1,-1,2,-10,13
CCOC(=O)[C@]12Cc3cc(Cl)ccc3[C@H]1N(C(C)C)C(=O)c1ccccc12,.,4,-28,86*
CCc1cc2c(N3CCN(C)CC3)ncnc2s1,-4,3,.,2
COc1ccc(CN2Cc3cnnn3-c3ccccc3C2C#N)cc1 (stereo not drawn),6,0,-16,62*
CCOC(=O)[C@]12Cc3cc(OC)ccc3[C@H]1N(C1CCCCC1)C(=O)c1ccccc12,.,.,-15,76*
O=c1[nH]c2ccccc2n1C1CCN(C(c2nnnn2-c2ccc3c(c2)OCCO3)C2CC2)CC1 (stereo not drawn),0,8,-7,86*
Cc1ccc(-c2cc(-c3ccc(C)cc3)[n+](-c3ccccc3)c(-c3ccc(C)cc3)c2)cc1,38,.,.,.
OC(CCNCCc1c[nH]c2ccccc12)C(F)(F)Cl (stereo not drawn),.,.,-9,-4
CCOC(=O)[C@]12Cc3cc(OC)ccc3[C@H]1N(C)C(=O)c1ccccc12,.,.,-10,-51
CCOC(=O)[C@]12Cc3cc(Cl)ccc3[C@H]1N(C)C(=O)c1ccccc12,.,15,9,14
CC(C)N1CC=C(c2c[nH]c3ccccc23)CC1,18,.,.,.
C/C=C/c1ccc(C2[C@@H]3CN(Cc4cocn4)C[C@H]2N3)cc1 (stereo partly drawn),.,-8,56*,-4
COc1ccccc1N,.,.,-10,.
C[C@@H]1CN([C@H](C)CO)C(=O)CCCn2nncc2CO[C@@H]1CN(C)C(=O)Oc1cccc2ccccc12,-6,3,-14,-7
O=C1NCN(c2ccccc2)C12CCN(C(c1cccs1)c1nnnn1-c1ccc3c(c1)OCCO3)CC2 (stereo not drawn),1,.,-43,23
O=c1[nH]c2ccccc2n1C1CCN(C(c2cccs2)c2nnnn2-c2ccc3c(c2)OCCO3)CC1 (stereo not drawn),1,11,1,96*
O=c1[nH]c2ccccc2n1C1CCN(C(c2ccccc2)c2nnnn2-c2ccc3c(c2)OCCO3)CC1 (stereo not drawn),11,12,-15,81*
